Assay results published in ChEMBL document CHEMBL3774373, “Activity and Predicted Nephrotoxicity of Synthetic Antibiotics Based on Polymyxin B” (J Med Chem, 2016).
In brackets after ≈: the same amount, converted by molar mass. Bridge positions count the residues as written; N and C are the ends. Square brackets hold non-standard residues; d marks the D form. Peptide text beside a SMILES is read from it. * marks the point of attachment. Phe(4-NH2) = Nc1ccc(C[C@H](N)C(=O)O)cc1; dGly(nOct) = CCCCCCCC[C@@H](N)C(=O)O; Gly(octyl) = CCCCCCCC[C@H](N)C(=O)O; Octanoyl = CCCCCCCC(=O)*; Dab = NCC[C@H](N)C(=O)O

How the values were obtained:
[1] = Cytotoxicity against human HepG2 cells after 24 hrs by resazurin assay; assay type: cell-based; conditions: HepG2 cells
Klebsiella pneumoniae [2] = test: Antibacterial activity against Klebsiella pneumoniae ATCC 13883 after 18 hrs by 2 fold serial dilution method; assay type: functional
Method in brief: (§1)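 Overnight cultures in nutrient or Mueller Hinton broth at 37 °C with shaking, diluted 50-fold into fresh MHB and grown 1.5–3 h to mid-log. Inoculum 5×10^5 CFU/mL in 2-fold serial dilutions, final range 32 to 0.015 μg/mL. MIC read visually after 18 h at 37 °C as the lowest concentration with no visible growth.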

Acinetobacter baumannii [3] = test: Antibacterial activity against Acinetobacter baumannii ATCC 19606 after 18 hrs by 2 fold serial dilution method; assay type: functional; method in brief: as §1
Pseudomonas aeruginosa [4] = test: Antibacterial activity against Pseudomonas aeruginosa ATCC 27853 after 18 hrs by 2 fold serial dilution method; assay type: functional; method in brief: as §1
Escherichia coli = test: Antibacterial activity against Escherichia coli ATCC 25922 after 18 hrs by 2 fold serial dilution method; assay type: functional; method in brief: as §1
Klebsiella pneumoniae [5] = test: Antibacterial activity against multidrug resistant Klebsiella pneumoniae ATCC 700603 after 18 hrs by 2 fold serial dilution method; assay type: functional
Method in brief: (§2)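 Overnight cultures at 37 °C in nutrient or Mueller Hinton broth with shaking were diluted 50-fold in MHB and grown 1.5–3 h to mid-log phase. The inoculum was 5×10^5 CFU/mL in MHB. Compounds were 2-fold serially diluted, final 32 to 0.015 μg/mL. After 18 h at 37 °C, the MIC was read visually as the lowest concentration with no visible growth.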

Pseudomonas aeruginosa [6] = test: Antibacterial activity against clinical isolate polymyxin resistant Pseudomonas aeruginosa FADDI-PA070 after 18 hrs by 2 fold serial dilution method; assay type: functional
Method in brief: (§3)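 Polymyxin-resistant clinical isolates were grown overnight at 37 °C in NB or MHB with shaking, diluted 50-fold in MHB and grown 1.5–3 h to mid-log phase. The inoculum was 5×10^5 CFU/mL. Compounds were 2-fold broth serial dilutions, final 32 to 0.015 μg/mL; the polymyxin controls ran 128–0.06 μg/mL. The MIC was the lowest concentration with no visible growth after 18 h at 37 °C.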

Pseudomonas aeruginosa [7] = test: Antibacterial activity against clinical isolate polymyxin resistant Pseudomonas aeruginosa PA9704 after 18 hrs by 2 fold serial dilution method; assay type: functional; method in brief: as §3
Acinetobacter baumannii [8] = test: Antibacterial activity against clinical isolate carbapenem and polymyxin resistant Acinetobacter baumannii Ptyela 100734512:2 after 18 hrs by 2 fold serial dilution method; assay type: functional; method in brief: as §3
Klebsiella pneumoniae [9] = test: Antibacterial activity against clinical isolate carbapenem and polymyxin resistant Klebsiella pneumoniae Koprana 100650661:1 after 18 hrs by 2 fold serial dilution method; assay type: functional; method in brief: as §3
Klebsiella pneumoniae [10] = test: Antibacterial activity against clinical isolate carbapenem and polymyxin resistant Klebsiella pneumoniae 138-16357-20362 after 18 hrs by 2 fold serial dilution method; assay type: functional; method in brief: as §3
Staphylococcus aureus = test: microbe, parasite or virus in culture; conditions: ATCC 25923, 18 h
Klebsiella pneumoniae [11] = test: Antibacterial activity against Klebsiella pneumoniae ATCC BAA-2146 expressing NDM-1 after 18 hrs by 2 fold serial dilution method; assay type: functional; method in brief: as §2
[12] = Klebsiella pneumoniae, 700603, 18 h

Compound | MIC (Klebsiella pneumoniae [2]; ATCC 13883, 18 h) | MIC (Acinetobacter baumannii [3]; ATCC 19606, 18 h) | MIC (Pseudomonas aeruginosa [4]; ATCC 27853, 18 h) | MIC (Escherichia coli; ATCC 25922, 18 h) | MIC (Klebsiella pneumoniae [5]; [12]) | MIC (Pseudomonas aeruginosa [6]; FADDI-PA070, 18 h) | MIC (Pseudomonas aeruginosa [7]; PA9704, 18 h) | MIC (Acinetobacter baumannii [8]; Ptyela 100734512:2, 18 h) | MIC (Klebsiella pneumoniae [9]; Koprana 100650661:1, 18 h) | MIC (Klebsiella pneumoniae [10]; 138-16357-20362, 18 h) | MIC (Staphylococcus aureus) | other results
CN[C@@H](CC(C)C)C(=O)N[C@H]1C(=O)N[C@@H](CC(N)=O)C(=O)N[C@H]2C(=O)N[C@H]3C(=O)N[C@H](C(=O)N[C@@H](C(=O)O)c4cc(O)cc(O)c4-c4cc3ccc4O)[C@H](O)c3ccc(c(Cl)c3)Oc3cc2cc(c3O[C@H]2O[C@@H](CO)[C@H](O)[C@@H](O)[C@@H]2O[C@@H]2C[C@@](C)(N)[C@@H](O)[C@@H](C)O2)Oc2ccc(cc2Cl)[C@H]1O |  |  |  |  |  |  |  |  |  |  |  | CC50 at 24 h [1]: > 300 µM
CCCCCCCC[C@H]1NC(=O)[C@H](CCN)NC(=O)[C@@H](NC(=O)[C@H](CCN)NC(=O)[C@@H](NC(=O)[C@H](CCN)NC(=O)CCCCCCC)[C@@H](C)O)CCNC(=O)[C@H]([C@@H](C)O)NC(=O)[C@H](CCN)NC(=O)[C@H](CCN)NC(=O)[C@H](CC(C)C)NC1=O (Octanoyl-[Dab]T[Dab][Dab][Dab][dGly(nOct)]L[Dab][Dab]T; lactam 4-C) | 1 µg/mL (≈ 0.825 µM) | 1 µg/mL (≈ 0.825 µM) | 4 µg/mL (≈ 3.3 µM) |  |  |  |  |  |  |  |  | 
CCCCCCCC(=O)N[C@@H](CCN)C(=O)N[C@H](C(=O)N[C@@H](CCN)C(=O)N[C@H]1CCNC(=O)[C@H]([C@@H](C)O)NC(=O)[C@H](CCN)NC(=O)[C@H](CCN)NC(=O)[C@H](CC(C)C)NC(=O)[C@@H](Cc2ccccc2)NC(=O)[C@H](Cc2ccc(N)cc2)NC1=O)[C@@H](C)O (Octanoyl-[Dab]T[Dab][Dab][Phe(4-NH2)][dF]L[Dab][Dab]T; lactam 4-C) | > 32 µg/mL | > 32 µg/mL | > 32 µg/mL | > 32 µg/mL | > 32 µg/mL | > 32 µg/mL | > 32 µg/mL | > 32 µg/mL | > 32 µg/mL | > 32 µg/mL | > 32 µg/mL | CC50 at 24 h [1]: > 300 µM
CCCCCCCC(=O)N[C@@H](CCN)C(=O)N[C@H](C(=O)N[C@@H](CCN)C(=O)N[C@H]1CCNC(=O)[C@H]([C@@H](C)O)NC(=O)[C@H](CCN)NC(=O)[C@H](CCCNC(=N)N)NC(=O)[C@H](CC(C)C)NC(=O)[C@@H](Cc2ccccc2)NC(=O)[C@H](CCN)NC1=O)[C@@H](C)O | 4 µg/mL (≈ 3.21 µM) | 0.5 µg/mL (≈ 0.401 µM) | 1 µg/mL (≈ 0.803 µM) | 0.25 µg/mL (≈ 0.201 µM) | 0.5 µg/mL (≈ 0.401 µM) | 32 µg/mL (≈ 25.7 µM) | > 32 µg/mL | 32 µg/mL (≈ 25.7 µM) | > 32 µg/mL | > 32 µg/mL | > 32 µg/mL | MIC (Klebsiella pneumoniae [11]; ATCC BAA-2146, 18 h): 0.5 µg/mL (≈ 0.401 µM)
CCCCCCCC(=O)N[C@@H](CCN)C(=O)N[C@H](C(=O)N[C@@H](CCN)C(=O)N[C@H]1CCNC(=O)[C@H]([C@@H](C)O)NC(=O)[C@H](CCN)NC(=O)[C@H](CCNC(=O)[C@@H](N)CCCNC(=N)N)NC(=O)[C@H](CC(C)C)NC(=O)[C@@H](Cc2ccccc2)NC(=O)[C@H](CCN)NC1=O)[C@@H](C)O | 4 µg/mL (≈ 2.97 µM) | 4 µg/mL (≈ 2.97 µM) | 2 µg/mL (≈ 1.49 µM) | 0.5 µg/mL (≈ 0.372 µM) | 0.5 µg/mL (≈ 0.372 µM) | > 32 µg/mL | > 32 µg/mL | > 32 µg/mL | > 32 µg/mL | > 32 µg/mL | > 32 µg/mL | MIC (Klebsiella pneumoniae [11]; ATCC BAA-2146, 18 h): 1 µg/mL (≈ 0.743 µM)
CCCCCCCC[C@@H]1NC(=O)[C@@H](Cc2ccccc2)NC(=O)[C@H](CCN)NC(=O)[C@@H](NC(=O)[C@H](CCN)NC(=O)[C@@H](NC(=O)[C@H](CCN)NC(=O)CCCCCCC)[C@@H](C)O)CCNC(=O)[C@H]([C@@H](C)O)NC(=O)[C@H](CCN)NC(=O)[C@H](CCN)NC1=O (Octanoyl-[Dab]T[Dab][Dab][Dab][dF][Gly(octyl)][Dab][Dab]T; lactam 4-C) | 4 µg/mL (≈ 3.21 µM) | 2 µg/mL (≈ 1.61 µM) | 1 µg/mL (≈ 0.803 µM) |  |  |  |  |  |  |  |  | 
GENTAMICIN |  |  |  |  |  |  |  |  |  |  |  | MIC (Escherichia coli): 0.25 µg/mL; MIC (Klebsiella pneumoniae [2]): 0.25 µg/mL; MIC (Klebsiella pneumoniae [5]): 8 µg/mL; MIC (Klebsiella pneumoniae [11]): > 32 µg/mL; MIC (Acinetobacter baumannii [3]): 32 µg/mL; MIC (Pseudomonas aeruginosa [4]): 1 µg/mL; MIC (Pseudomonas aeruginosa [6]): 32 µg/mL; MIC (Pseudomonas aeruginosa [7]): > 32 µg/mL; MIC (Acinetobacter baumannii [8]): > 32 µg/mL; MIC (Klebsiella pneumoniae [9]): > 32 µg/mL; MIC (Klebsiella pneumoniae [10]): 1 µg/mL
